Laboratory results reported in ChEMBL document CHEMBL3232774, “Symmetric bis-chalcones as a new type of breast cancer resistance protein inhibitors with a mechanism different from that of chromones” (J Med Chem, 2014).

What was measured:
[1] = tested on: HEK293; experiment: Cytotoxicity against HEK293 cells overexpressing ABCG2 at 0.1 uM after 72 hrs by MTT assay; type: ADME, cell-based; conditions: human, hek293, 72 h
In short: (§1)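 HEK293-ABCG2 and vector-control HEK293-pcDNA3.1 cells were seeded at 1 × 10⁴/well and grown 24 h, then exposed 72 h to mitoxantrone (0–25 nM). ABCG2 cells were also given bis-chalcone at 0.1 or 0.5 μM. MTT was added for 4 h, formazan dissolved in DMSO/ethanol (1:1) and read at 570 nm. IC50 = mitoxantrone concentration giving 50% survival.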

[2] = molecular target: Multidrug resistance-associated protein 1 (Homo sapiens, UniProt P33527); experiment: Inhibition of ABCC1 (unknown origin) transfected in HEK293 cells assessed as inhibition of calcein-AM efflux up to 10 uM after 30 mins by flow cytometry relative to control; type: cell-based; conditions: hek293, 0.5 h
Chain of Multidrug resistance-associated protein 1 (P33527 whole entry): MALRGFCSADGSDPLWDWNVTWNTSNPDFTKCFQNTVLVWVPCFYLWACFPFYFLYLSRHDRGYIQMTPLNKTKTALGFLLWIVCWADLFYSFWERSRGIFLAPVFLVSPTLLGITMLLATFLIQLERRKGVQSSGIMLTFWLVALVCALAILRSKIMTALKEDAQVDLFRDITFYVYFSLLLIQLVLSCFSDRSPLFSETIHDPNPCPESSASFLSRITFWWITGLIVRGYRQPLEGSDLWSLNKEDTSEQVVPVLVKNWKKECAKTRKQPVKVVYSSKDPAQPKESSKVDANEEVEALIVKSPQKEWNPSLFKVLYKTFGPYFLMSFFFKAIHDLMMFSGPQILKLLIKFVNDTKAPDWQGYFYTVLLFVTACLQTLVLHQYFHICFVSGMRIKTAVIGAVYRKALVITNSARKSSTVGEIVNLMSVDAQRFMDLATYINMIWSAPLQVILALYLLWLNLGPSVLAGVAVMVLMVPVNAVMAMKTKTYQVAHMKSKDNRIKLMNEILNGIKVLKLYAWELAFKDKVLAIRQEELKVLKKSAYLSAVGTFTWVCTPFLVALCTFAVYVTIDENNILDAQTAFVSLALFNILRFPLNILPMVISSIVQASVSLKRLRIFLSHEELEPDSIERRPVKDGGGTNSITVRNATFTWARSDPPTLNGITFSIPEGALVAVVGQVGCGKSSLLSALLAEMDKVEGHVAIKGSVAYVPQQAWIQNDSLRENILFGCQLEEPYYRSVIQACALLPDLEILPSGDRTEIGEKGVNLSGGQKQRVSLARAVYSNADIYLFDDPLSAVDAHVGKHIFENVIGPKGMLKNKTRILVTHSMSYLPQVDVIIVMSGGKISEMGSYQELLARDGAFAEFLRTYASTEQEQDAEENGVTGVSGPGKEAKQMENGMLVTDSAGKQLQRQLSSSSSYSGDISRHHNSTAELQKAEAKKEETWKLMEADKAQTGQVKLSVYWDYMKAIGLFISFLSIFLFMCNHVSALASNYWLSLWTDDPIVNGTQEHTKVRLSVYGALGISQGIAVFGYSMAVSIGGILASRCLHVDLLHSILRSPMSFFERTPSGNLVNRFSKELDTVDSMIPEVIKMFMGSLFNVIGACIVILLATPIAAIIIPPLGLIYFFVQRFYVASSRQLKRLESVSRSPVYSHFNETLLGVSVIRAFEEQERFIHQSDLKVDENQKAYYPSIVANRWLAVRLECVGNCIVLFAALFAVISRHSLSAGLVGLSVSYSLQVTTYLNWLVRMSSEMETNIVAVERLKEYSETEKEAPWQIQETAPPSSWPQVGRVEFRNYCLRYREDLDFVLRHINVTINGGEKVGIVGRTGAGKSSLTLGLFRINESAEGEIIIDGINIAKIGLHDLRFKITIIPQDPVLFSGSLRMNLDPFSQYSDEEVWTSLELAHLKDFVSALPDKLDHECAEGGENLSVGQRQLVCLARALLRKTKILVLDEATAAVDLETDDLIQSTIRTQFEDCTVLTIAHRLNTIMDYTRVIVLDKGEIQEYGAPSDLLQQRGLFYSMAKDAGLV
In short: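 HEK293-ABCC1 cells (2 × 10⁵/well, kept in 200 μg/mL hygromycin B) were exposed to 0.2 μM calcein-AM for 30 min at 37 °C with bis-chalcone at 1 or 10 μM. Calcein was read by FL1 flow cytometry, ≥10 000 events. Inhibition was expressed relative to HEK293/pcDNA5 cells, whose maximal accumulation equals complete inhibition.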

[3] = Selectivity ratio of EC50 for human H23 cells overexpressing ABCG2 to EC50 for human H460 cells overexpressing ABCG2; type: functional
[4] = molecular target: T1, Broad substrate specificity ATP-binding cassette transporter ABCG2 (Homo sapiens, UniProt Q9UNQ0); experiment: Inhibition of human ABCG2 ATPase activity transfected in Sf9 insect cells using quercetin as substrate after 30 mins by colorimetry relative to control
T1 sequence (Q9UNQ0 whole entry): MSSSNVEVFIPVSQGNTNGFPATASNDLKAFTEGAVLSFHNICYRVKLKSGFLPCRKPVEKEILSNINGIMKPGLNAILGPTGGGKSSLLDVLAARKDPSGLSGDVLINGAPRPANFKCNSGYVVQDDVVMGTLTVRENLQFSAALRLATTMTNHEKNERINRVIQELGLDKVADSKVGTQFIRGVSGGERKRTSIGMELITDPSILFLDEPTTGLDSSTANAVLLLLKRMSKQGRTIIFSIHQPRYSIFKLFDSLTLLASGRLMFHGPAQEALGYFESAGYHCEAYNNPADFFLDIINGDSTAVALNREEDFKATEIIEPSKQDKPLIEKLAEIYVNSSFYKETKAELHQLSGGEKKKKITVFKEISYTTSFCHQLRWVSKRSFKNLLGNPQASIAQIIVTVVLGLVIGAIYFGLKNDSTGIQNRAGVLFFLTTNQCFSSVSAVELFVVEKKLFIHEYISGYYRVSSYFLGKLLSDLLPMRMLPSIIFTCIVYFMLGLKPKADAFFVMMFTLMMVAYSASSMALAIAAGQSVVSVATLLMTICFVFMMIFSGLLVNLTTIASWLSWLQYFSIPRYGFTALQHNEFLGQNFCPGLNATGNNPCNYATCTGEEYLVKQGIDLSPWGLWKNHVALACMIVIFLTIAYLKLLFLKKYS
In short: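 Vanadate-sensitive ATPase of cholesterol-loaded human ABCG2 Sf9 membranes (0.5 mg/mL; 10 μg/sample), 50 mM Tris-HCl/50 mM NaCl pH 8.0, with 2 μM quercetin. ATP-Mg 3.9 mM, 30 min, 37 °C. Phosphate measured colorimetrically at 880 nm. Coupled activity = total minus basal, taken as 100%. IC50 is the concentration giving 50% inhibition.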

[5] = molecular target: T1, Broad substrate specificity ATP-binding cassette transporter ABCG2; experiment: Inhibition of ABCG2 (unknown origin) transfected in HEK293 cells assessed as inhibition of mitoxantrone efflux at 5 uM after 30 mins in presence of 0.02 uM Ko143 by flow cytometry; type: cell-based
[6] = molecular target: T2, ABCG2 ATPase (Homo sapiens, UniProt Q9UNQ0); experiment: Activation of human ABCG2 transfected in Sf9 insect cells assessed as stimulation of basal ATPase activity in absence of substrate drug after 30 mins by colorimetry; conditions: Sf9 insect cells transfected with human ABCG2, read-out: FC
T2 sequence (Q9UNQ0 whole entry): T1 sequence (Q9UNQ0 whole entry)
In short: (§2)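 Cholesterol-loaded membranes from Sf9 cells overexpressing human ABCG2 (0.5 mg/mL; 10 μg/sample) in 50 mM Tris-HCl, 50 mM NaCl, pH 8.0, with or without 0.33 mM orthovanadate, no transport substrate; started with 3.9 mM ATP-Mg, 30 min at 37 °C; stopped with SDS; phosphate released read with molybdate/ascorbic acid at 880 nm; vanadate-sensitive basal activity taken as 100%.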

[7] = molecular target: T3, ABCG2 (Homo sapiens, UniProt Q9UNQ0); experiment: Inhibition of ABCG2 (unknown origin) transfected in HEK293 cells assessed as inhibition of mitoxantrone efflux at 5 uM after 30 mins by flow cytometry relative to control; type: cell-based; conditions: HEK293 cells transfected with ABCG2, probe mitoxantrone
T3 sequence (Q9UNQ0 whole entry): T1 sequence (Q9UNQ0 whole entry)
In short: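 HEK293-ABCG2 cells (1.5 × 10⁵/well, grown 48 h) exposed to 5 μM mitoxantrone for 30 min at 37 °C with compound (increasing concentrations up to 10 μM); washed, trypsinized, FL4 flow cytometry, ≥10 000 events.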

[8] = molecular target: T1, Broad substrate specificity ATP-binding cassette transporter ABCG2; experiment: Inhibition of human ABCG2 transfected in Sf9 insect cells assessed as inhibition of basal ATPase activity in absence of substrate drug after 30 mins by colorimetry; conditions: sf9, 0.5 h; in short: as §2
[9] = tested on: ATP-binding cassette sub-family G member 2 (Homo sapiens); experiment: Inhibition of ABCG2-mediated mitoxantrone efflux in mitoxantrone-selected human PANC1 cells overexpressing ABCG2; conditions: PANC-1
[10] = molecular target: ATP-dependent translocase ABCB1 (Homo sapiens, UniProt P08183); experiment: Inhibition of ABCB1 (unknown origin) transfected in mouse NIH/3T3 cells assessed as inhibition of mitoxantrone efflux up to 10 uM after 30 mins by flow cytometry relative to control; type: cell-based; conditions: nih/3t3, 0.5 h
Chain of ATP-dependent translocase ABCB1 (P08183 whole entry): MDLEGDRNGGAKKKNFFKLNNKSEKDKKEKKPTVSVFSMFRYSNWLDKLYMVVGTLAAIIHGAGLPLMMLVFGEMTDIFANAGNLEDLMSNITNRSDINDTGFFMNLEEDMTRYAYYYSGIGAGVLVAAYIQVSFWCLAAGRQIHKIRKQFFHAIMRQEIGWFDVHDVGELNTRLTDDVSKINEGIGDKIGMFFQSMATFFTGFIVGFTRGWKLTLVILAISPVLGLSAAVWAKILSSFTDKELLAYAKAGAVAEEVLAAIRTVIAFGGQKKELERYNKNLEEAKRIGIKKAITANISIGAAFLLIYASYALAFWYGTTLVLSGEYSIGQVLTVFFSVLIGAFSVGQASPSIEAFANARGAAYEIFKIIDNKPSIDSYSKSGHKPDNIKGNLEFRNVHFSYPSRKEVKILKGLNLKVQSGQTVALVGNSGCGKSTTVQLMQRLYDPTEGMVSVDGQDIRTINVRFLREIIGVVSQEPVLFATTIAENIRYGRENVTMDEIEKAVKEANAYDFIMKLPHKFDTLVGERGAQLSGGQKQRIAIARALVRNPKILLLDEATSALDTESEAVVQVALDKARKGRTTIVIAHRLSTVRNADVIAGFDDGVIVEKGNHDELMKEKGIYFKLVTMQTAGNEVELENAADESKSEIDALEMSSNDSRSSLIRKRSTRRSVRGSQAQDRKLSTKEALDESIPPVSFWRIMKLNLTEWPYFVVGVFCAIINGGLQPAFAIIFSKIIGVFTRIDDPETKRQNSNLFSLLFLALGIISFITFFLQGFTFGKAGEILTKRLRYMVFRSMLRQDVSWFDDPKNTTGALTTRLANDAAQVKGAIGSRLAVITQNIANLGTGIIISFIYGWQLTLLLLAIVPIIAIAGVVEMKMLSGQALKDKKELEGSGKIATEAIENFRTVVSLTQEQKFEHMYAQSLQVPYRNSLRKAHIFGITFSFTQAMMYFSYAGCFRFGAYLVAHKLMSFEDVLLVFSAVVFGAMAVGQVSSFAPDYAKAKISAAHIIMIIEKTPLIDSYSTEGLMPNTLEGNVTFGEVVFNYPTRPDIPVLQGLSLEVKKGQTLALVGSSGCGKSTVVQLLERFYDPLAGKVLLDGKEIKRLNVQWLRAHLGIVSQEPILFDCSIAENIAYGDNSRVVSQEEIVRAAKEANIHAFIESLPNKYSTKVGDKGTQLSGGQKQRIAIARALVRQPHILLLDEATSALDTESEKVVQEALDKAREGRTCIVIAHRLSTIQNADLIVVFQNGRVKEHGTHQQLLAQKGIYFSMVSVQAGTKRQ
In short: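 NIH-3T3-ABCB1 cells (1.5 × 10⁵/well, 48 h, kept in 60 ng/mL colchicine) were given 5 μM mitoxantrone for 30 min at 37 °C with bis-chalcone at 1 or 10 μM. Fluorescence was read by FL4 flow cytometry, ≥10 000 events. Inhibition was expressed relative to parental NIH-3T3 cells, whose maximal accumulation was taken as complete inhibition.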

[11] = molecular target: T1, Broad substrate specificity ATP-binding cassette transporter ABCG2; experiment: Inhibition of ABCG2 (unknown origin) transfected in HEK293 cells assessed as inhibition of mitoxantrone efflux after 30 mins by flow cytometry relative to control; type: cell-based
[12] = molecular target: T1, Broad substrate specificity ATP-binding cassette transporter ABCG2; experiment: Inhibition of ABCG2 (unknown origin) transfected in HEK293 cells assessed as inhibition of mitoxantrone efflux at 5 uM after 30 mins in presence of 0.1 uM chromone 1 by flow cytometry; type: cell-based
[13] = tested on: PANC-1; experiment: Selectivity ratio of EC50 for human PANC1 cells overexpressing ABCG2 to EC50 for human H460 cells overexpressing ABCG2; type: functional
[14] = molecular target: T1, Broad substrate specificity ATP-binding cassette transporter ABCG2; experiment: Inhibition of ABCG2 (unknown origin)-mediated mitoxantrone efflux transfected in HEK293 cells assessed as potentiation of mitoxantrone-induced cytotoxicity at 0.1 uM after 72 hrs by MTT assay; type: cell-based; conditions: hek293, 72 h; in short: as §1

Which Activity [1] does the source give for `COc1cccc(OC)c1/C=C/C(=O)c1ccc(C(=O)/C=C/c2c(OC)cccc2OC)cc1` here?
Its Activity is “Non-toxic”.

What about the “inhibition (INH)” value [2] of the same compound?
The value was “Not Active”.

What about the “Ratio EC50” value [3] of the same compound?
Its value is 3.

What about the IC50 [4] of the same compound?
The IC50 was 190 nM.

And the EC50 [5]?
The EC50 was 126 nM.

And the fold induction at 0.5 h [6]?
Its fold induction at 0.5 h is 1.6.

And the inhibition at 0.5 h, 5 µM [7]?
The inhibition at 0.5 h, 5 µM was 108%.

What about the “inhibition (INH)” value [8] of the same compound?
The value was “Not Active”.

What about the EC50 [9] of the same compound?
The EC50 was 210 nM.

What about the “inhibition (INH)” value [10] of the same compound?
The value was “Not Active”.

And the EC50 [11]?
Its EC50 is 200 nM.

And the EC50 [12]?
Its EC50 is 15 nM.

What about the “Ratio EC50” value [13] of the same compound?
The value was 3.

What about the “inhibition (INH)” value [14] of the same compound?
Its value is “Active”.
